How the values were obtained:
Bcl-2-related protein A1 [1] = target: T1, Bcl-2-related protein A1 (Homo sapiens, UniProt Q16548); assay: Inhibition of N-terminal His6-tagged recombinant human Bfl-1 (1 to 151 residues) expressed in Escherichia coli BL21-Gold (DE3) using HyLite Fluor 647-labeled BIM peptide as substrate incubated for 120 mins by TR-FRET assay
T1 sequence (Q16548 whole entry): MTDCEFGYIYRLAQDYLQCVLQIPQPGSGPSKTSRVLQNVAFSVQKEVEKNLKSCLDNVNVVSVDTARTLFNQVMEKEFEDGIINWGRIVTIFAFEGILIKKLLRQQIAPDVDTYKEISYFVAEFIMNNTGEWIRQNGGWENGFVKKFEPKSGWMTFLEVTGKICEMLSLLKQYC
In short: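 Bfl-1 binding read as displacement of a labeled BIM peptide probe in a TR-FRET assay, reported as IC50 in μM.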

[2] = Lipophilicity, logD of compound in octanol/water at pH 7.4 by shake-flask method; assay type: physicochemical
[3] = target: Induced myeloid leukemia cell differentiation protein Mcl-1 (Homo sapiens, UniProt Q07820); assay: Inhibition of Mcl-1 (unknown origin) incubated for 120 mins by TR-FRET assay
[4] = target: Apoptosis regulator Bcl-2 (Homo sapiens, UniProt P10415); assay: Inhibition of Bcl-2 (unknown origin) incubated for 120 mins by TR-FRET assay
Bcl-2-like protein 1 = Bcl-2-like protein 1 (Homo sapiens, UniProt Q07817); assay: Inhibition of Bcl-xl (unknown origin) incubated for 120 mins by TR-FRET assay
Bcl-2-related protein A1 [5] = target: T1, Bcl-2-related protein A1; assay: Binding affinity of N-terminal His6-tagged recombinant human Bfl-1 (1 to 151 residues) expressed in Escherichia coli BL21-Gold (DE3) assessed as inhibition constant by MS analysis

Sequence of Apoptosis regulator Bcl-2 (P10415 whole entry): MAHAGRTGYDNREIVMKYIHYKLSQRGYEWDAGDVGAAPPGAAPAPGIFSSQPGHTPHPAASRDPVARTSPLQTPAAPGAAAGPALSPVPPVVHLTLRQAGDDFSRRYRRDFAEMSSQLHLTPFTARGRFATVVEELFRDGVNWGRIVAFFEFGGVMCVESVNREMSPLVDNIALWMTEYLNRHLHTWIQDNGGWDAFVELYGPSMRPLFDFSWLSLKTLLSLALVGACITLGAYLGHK
Sequence of Bcl-2-like protein 1 (Q07817 whole entry, the tested form may be a part): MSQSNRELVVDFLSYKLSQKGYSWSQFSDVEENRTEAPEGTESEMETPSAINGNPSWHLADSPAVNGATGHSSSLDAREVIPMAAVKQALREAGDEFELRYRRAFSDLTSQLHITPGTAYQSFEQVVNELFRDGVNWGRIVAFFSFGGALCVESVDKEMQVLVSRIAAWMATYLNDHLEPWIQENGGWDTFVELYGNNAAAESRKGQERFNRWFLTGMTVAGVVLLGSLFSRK
Sequence of Induced myeloid leukemia cell differentiation protein Mcl-1 (Q07820 whole entry): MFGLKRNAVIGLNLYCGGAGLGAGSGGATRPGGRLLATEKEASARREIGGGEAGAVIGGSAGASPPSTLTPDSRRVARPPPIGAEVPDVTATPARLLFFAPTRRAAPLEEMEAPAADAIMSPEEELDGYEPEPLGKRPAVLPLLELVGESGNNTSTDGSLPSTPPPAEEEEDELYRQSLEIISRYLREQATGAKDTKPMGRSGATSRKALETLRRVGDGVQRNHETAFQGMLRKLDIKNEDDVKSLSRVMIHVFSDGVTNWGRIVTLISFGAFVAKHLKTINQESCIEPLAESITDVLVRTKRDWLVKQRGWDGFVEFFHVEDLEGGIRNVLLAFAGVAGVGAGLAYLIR

IC50 (Bcl-2-related protein A1 [1]) [µM] | logD [2] | IC50 [3] [µM] | IC50 [4] [µM] | IC50 (Bcl-2-like protein 1) [µM] | Ki (Bcl-2-related protein A1 [5]) [µM] | Compound
> 100 | 2.6 |  |  |  |  | CN(C)C(=O)[C@H](Cc1ccc(C(F)(F)F)cc1)NC(=O)/C(C#N)=C/c1ccccc1S(C)(=O)=O
29 | 2 | > 100 | > 100 | > 100 | 5.4 | CN(C)C(=O)[C@H](Cc1ccc(C(F)(F)F)cc1)NC(=O)/C(C#N)=C/c1ccccc1P(C)(C)=O
4.3 | 3 |  |  |  |  | CP(C)(=O)c1ccccc1/C=C(\C#N)C(=O)NCC1(c2ccc(C(F)(F)F)cc2)CC1
> 100 | 3.2 |  |  |  |  | CN(C)C(=O)C(Cc1ccc(C(F)(F)F)cc1)NC(=O)/C(C#N)=C/c1ccccc1S(=O)(=O)N(C)C (racemic)
> 100 | 2.2 |  |  |  |  | CN(C)C(=O)[C@H](Cc1ccc(C(F)(F)F)cc1)NC(=O)/C(C#N)=C/c1cccc(P(C)(C)=O)c1
> 100 | 1.7 |  |  |  |  | CP(C)(=O)c1ccccc1/C=C(\C#N)C(=O)NCCc1ccccc1
> 100 | 3.9 |  |  |  |  | CN(C)C(=O)[C@H](Cc1ccc(C(F)(F)F)cc1)NC(=O)/C(C#N)=C/c1ccccc1
23 | 2.7 |  |  |  |  | CP(C)(=O)c1ccccc1/C=C(\C#N)C(=O)NCCc1ccc(C(F)(F)F)cc1
> 100 | 2.1 |  |  |  |  | CN(C)C(=O)[C@H](Cc1ccc(C(F)(F)F)cc1)NC(=O)/C(C#N)=C/c1ccc(P(C)(C)=O)cc1
54 | 2.3 |  |  |  |  | CP(C)(=O)c1ccccc1/C=C(\C#N)C(=O)NCCc1ccc(Cl)cc1
27 | 1.9 |  |  |  |  | CP(C)(=O)c1ccccc1/C=C(\C#N)C(=O)NCCc1ccc(Cl)c(Cl)c1
> 100 | 2.1 |  |  |  |  | CN(C)C(=O)[C@@H](Cc1ccc(C(F)(F)F)cc1)NC(=O)/C(C#N)=C/c1ccccc1P(C)(C)=O
> 100 | 2.2 |  |  |  |  | CN(C)C(=O)c1ccccc1/C=C(\C#N)C(=O)NC(Cc1ccc(C(F)(F)F)cc1)C(=O)N(C)C (racemic)
50 | 2 |  |  |  |  | CP(C)(=O)c1ccccc1/C=C(\C#N)C(=O)NCC1(c2ccccc2)CC1
